In the library only some 2.3% were active in any assay of this set; here they are far more common.
TAAR1 ag: agonists of human TAAR1; CHO RD-HGA16 TAAR1, Fluo-8 calcium fluorescence; vehicle wells 0%, saturating PEA agonist 100%; activation, % at 3 µM; 360,000 compounds, 0.99% hits;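 active = activation above the mean activation of all test compounds in the run plus 3 SD, cut at about 38% in these data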
Target sequence (Q96RJ0 whole entry, looked up): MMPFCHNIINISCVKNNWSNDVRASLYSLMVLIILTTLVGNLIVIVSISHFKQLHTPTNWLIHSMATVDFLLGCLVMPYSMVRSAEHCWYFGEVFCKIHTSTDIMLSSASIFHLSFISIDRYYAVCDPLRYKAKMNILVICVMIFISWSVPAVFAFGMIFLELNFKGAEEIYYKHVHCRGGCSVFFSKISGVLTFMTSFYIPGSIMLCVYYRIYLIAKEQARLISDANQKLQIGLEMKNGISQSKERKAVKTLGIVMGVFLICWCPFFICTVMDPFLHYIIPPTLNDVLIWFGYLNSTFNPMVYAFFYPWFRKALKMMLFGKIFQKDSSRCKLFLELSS
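Assay system – CHO-derived RD-HGA16 cells with stable Gα16 and human TAAR1 · Compound dosing – one-point dosing at 3 µM (nominal) · Incubation – 17-24 h seeding, 75 min 37 °C dye, 30 min RT · Measured by – kinetic Fluo-8 calcium fluorescence · Control set – DMSO vehicle as 0%, PEA at EC100 as 100% · Repeats – single well for each compound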
V1aR counter: V1a receptor agonism, counter-screen for OXTR agonists. P37288. CHO-V1R cells, Fluo-8 calcium fluorescence, agonist mode; 0% DMSO, 100% 3 nM vasopressin. activation, % at 3 µM. 320,000 compounds, 0.25% hits. AID 2797;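 active = activation above the mean activation of all tested compounds plus 3 SD, per screening run, cut at about 20% in these data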;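 note: signal is peak over basal fluorescence ratio across a 100 second FLIPR read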
OXTR potentiate: human OXTR potentiation. P30559. CHO-OTR cells, Fluo-8 calcium fluorescence, potentiator mode; 0% = oxytocin EC15, 100% = EC100. activation, % at 3 µM. 320,000 compounds, 0.061% hits. AID 2445;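 active = activation above that plate's cutoff, the mean activation of tested compounds plus 3 SD, cut at about 6.6% in these data, passing the limit was not always enough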;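 note: 100% uses oxytocin at 75 nM as the full agonist control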
Target sequence (P30559 whole entry, looked up): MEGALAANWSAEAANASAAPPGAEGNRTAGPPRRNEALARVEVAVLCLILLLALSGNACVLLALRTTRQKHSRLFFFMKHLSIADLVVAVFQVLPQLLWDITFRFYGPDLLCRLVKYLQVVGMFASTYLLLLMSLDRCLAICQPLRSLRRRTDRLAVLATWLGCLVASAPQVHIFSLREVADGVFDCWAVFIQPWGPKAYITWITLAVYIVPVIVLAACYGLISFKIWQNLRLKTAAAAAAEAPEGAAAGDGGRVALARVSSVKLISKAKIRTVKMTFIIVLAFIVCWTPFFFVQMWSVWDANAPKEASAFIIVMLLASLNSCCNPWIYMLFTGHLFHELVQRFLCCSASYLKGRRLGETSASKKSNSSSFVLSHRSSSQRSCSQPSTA
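Assay system: CHO cell line stably expressing human OTR. Reagent: EC15 oxytocin agonist. Dosing: single dose, 3.0 µM nominal final compound concentration. Timing: compound 6 min at room temperature before oxytocin, 100 s read. Signal: kinetic Fluo-8 calcium fluorescence. Controls: oxytocin EC15 low and EC100 high.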
TAAR1 antag: antagonists of human TAAR1; Q96RJ0; CHO RD-HGA16 TAAR1, Fluo-8 calcium fluorescence, antagonist; inhibition, % at 3 µM; 360,000 compounds, 1.5% hits;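 active = inhibition above a per-plate cutoff, the mean inhibition of test compounds on that plate plus 3 SD, cut at about 49% in these data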;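 note: 0% = DMSO plus EC80 beta-PEA response and 100% = DMSO alone without agonist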
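Material: RD-HGA16 CHO cells with stable hTAAR1 and Gα16; Dosing: single nominal final test compound concentration of 3 µM; Schedule: seeding 17-24 h prior, 75-min 37 °C, 30-min RT dye loading; Detection: kinetic Fluo-8 calcium fluorescence measurement; Measure: % inhibition from peak post-agonist over basal fluorescence ratio; Benchmarks: vehicle and agonist controls.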
OXTR ag: activates the human oxytocin receptor; P30559; CHO-OTR cells, Fluo-8 calcium fluorescence; normalized: DMSO 0%, oxytocin 100%; activation, % at 3 µM; 320,000 compounds, 0.32% hits;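 active = activation above the mean of all tested compounds plus 3 SD, cutoff set per screening run, cut at about 20% in these data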;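 note: peak over basal fluorescence ratio from a 100 s FLIPR kinetic read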
TAAR1 ag conf: confirmation of human TAAR1 agonists; activation, % at 3 µM; CHO RD-HGA16 TAAR1, Fluo-8 calcium fluorescence; scaled: DMSO 0%, maximal phenethylamine 100%; shares compounds with TAAR1 ag; 2,400 compounds, 82% hits;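 active = activation above a cutoff set at the run's mean compound activation plus 3 SD, cut at about 39% in these data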
Ga16 ag counter: nonselective agonist in parental cells, TAAR1 agonist counter-screen | shares compounds with TAAR1 ag | CHO-Ga16 parental, Fluo-8 calcium fluorescence; normalized to maximal ATP response, DMSO zero | activation, % at 3 µM | 2,400 compounds, 50% hits | AID 651787;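 active = activation above the run cutoff, the mean activation over all tested wells plus 3 SD, cut at about 12% in these data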;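 note: 0% = DMSO wells and 100% = maximal ATP response on the peak over basal ratio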
TAAR1 desens: counter-screen for human TAAR1 agonists: agonists that desensitize TAAR1; shares compounds with TAAR1 ag; CHO RD-HGA16 hTAAR1, Fluo-8 calcium, beta-PEA response inhibition; inhibition, % at 3 µM; 2,400 compounds, 46% hits; AID 651951;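 active = inhibition above the run cutoff, the mean inhibition of all test compounds plus 3 SD, cut at about 49% in these data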;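 note: beta-PEA stimulus applied at its EC80; loss of beta-PEA calcium signal after compound pretreatment read as receptor desensitization; 0% = DMSO with beta-PEA at EC80 and 100% = DMSO alone without agonist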
Ga16 nonsel ant: nonselective Ga16 antagonism, counter-screen. 2,400 compounds, 39% hits. inhibition, % at 3 µM. shares compounds with TAAR1 ag. CHO-Ga16 ATP-induced calcium, Fluo-8 fluorescence;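 active = inhibition above the plate's mean compound inhibition plus 3 SD, computed per plate, cut at about 22% in these data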;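 note: 0% = EC80 ATP with DMSO and 100% = DMSO wells without ATP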
* = called active by the depositor.

Results for C[C@H]1[C@H](c2ccccc2)Oc2cccc(NCCc3ccccc3)c2S(=O)(=O)N1Cc1cccc(F)c1 ?
TAAR1 ag: 61*; TAAR1 antag: 7; TAAR1 ag conf: 41*; Ga16 ag counter: 4; TAAR1 desens: 2; Ga16 nonsel ant: 3

What do the screens show for `CC1=C(C(=O)N2CCCCCC2)CC(CC(=O)NCc2cccc3ccccc23)C(=O)N1CCC1=CCCCC1` (configuration not stated)?
TAAR1 ag: -1; TAAR1 antag: -5

What do the screens show for `CC(C)Cc1ccc(C(C)C(=O)Nc2cccnc2)cc1` (configuration not stated)?
TAAR1 ag: 84*; V1aR counter: 43*; OXTR potentiate: -26; TAAR1 antag: 63*; OXTR ag: 46*; TAAR1 ag conf: 126*; Ga16 ag counter: 65*; TAAR1 desens: 79*; Ga16 nonsel ant: 43*

What do the screens show for `COCCCNC(=O)C[C@H]1C[C@@]2(C(=O)OC)C(=C[C@H](C(C)C)O[C@@H]2C2CC2)N(Cc2ccccc2)C1=O`?
TAAR1 ag: 0; TAAR1 antag: -11

What do the screens show for `COc1ccc(C(c2nnnn2CCc2ccccc2)N2CCN(C3CCCC3)CC2)cc1` (configuration not stated)?
TAAR1 ag: 71*; V1aR counter: 1; OXTR potentiate: -4; TAAR1 antag: 54*; OXTR ag: 1; TAAR1 ag conf: 85*; Ga16 ag counter: 2; TAAR1 desens: 61*; Ga16 nonsel ant: 6

How did Cc1cccc(OCCCN2CCC(C(O)(c3ccccc3)c3ccccc3)CC2)c1 do in these assays?
TAAR1 ag: 41*; TAAR1 antag: 38; TAAR1 ag conf: 32; Ga16 ag counter: 16*; TAAR1 desens: 27; Ga16 nonsel ant: 30*

What do the screens show for `COc1ccc(CN2C(=O)CSCC2(C)C(=O)Nc2c(C)cccc2C)cc1` (configuration not stated)?
TAAR1 ag: 1; TAAR1 antag: -19

Results for CCCCOCC1CN(Cc2ccccc2OC)S(=O)(=O)c2cc(Cl)ccc2O1 (configuration not stated) ?
TAAR1 ag: 1; TAAR1 antag: -3

What do the screens show for `CC(C)(C)c1ccc(C(=O)NC(=S)NNC(=O)c2cccs2)cc1`?
TAAR1 ag: 174*; V1aR counter: 93*; OXTR potentiate: -11; TAAR1 antag: 105*; OXTR ag: 101*; TAAR1 ag conf: 159*; Ga16 ag counter: 129*; TAAR1 desens: 107*; Ga16 nonsel ant: 102*

What do the screens show for `COc1ccc(Cl)cc1C(=O)NNC(=O)CNC(=O)c1ccc(C)s1`?
TAAR1 ag: 1; V1aR counter: 0; OXTR potentiate: -7; TAAR1 antag: 0; OXTR ag: -1

How did Cc1cc(Br)c2c(c1)C1(OCCO1)C(=O)N2 do in these assays?
TAAR1 ag: -2; V1aR counter: 0; OXTR potentiate: -9; TAAR1 antag: -4; OXTR ag: -2

How did O=C(NCCc1ccccc1)C(=O)NCC1CCCN1S(=O)(=O)c1cccs1 (configuration not stated) do in these assays?
TAAR1 ag: 89*; V1aR counter: 1; OXTR potentiate: -16; TAAR1 antag: 69*; OXTR ag: -1; TAAR1 ag conf: 98*; Ga16 ag counter: 9; TAAR1 desens: 95*; Ga16 nonsel ant: 27*

Results for CC(C)CC(NC(N)=O)C(=O)NCc1ccccc1Cl (configuration not stated) ?
TAAR1 ag: 2; V1aR counter: 0; OXTR potentiate: -1; TAAR1 antag: 0; OXTR ag: -2

How did O=C(NCc1cccnc1)c1ccc(NC(=O)c2ccc(Br)cc2)cc1 do in these assays?
TAAR1 ag: 57*; V1aR counter: 7; OXTR potentiate: -9; TAAR1 antag: 4; OXTR ag: 6; TAAR1 ag conf: 58*; Ga16 ag counter: 8; TAAR1 desens: 28; Ga16 nonsel ant: 18

What do the screens show for `Cc1cc(C)n2nc(C(=O)NCCc3ccccc3)nc2n1`?
TAAR1 ag: 63*; V1aR counter: 1; OXTR potentiate: 0; TAAR1 antag: -4; OXTR ag: 0; TAAR1 ag conf: 54*; Ga16 ag counter: 0; TAAR1 desens: 9; Ga16 nonsel ant: 4

How did CCN(CC)CCc1c(C)[nH]c(C(=O)OCc2ccccc2)c1C do in these assays?
TAAR1 ag: 71*; V1aR counter: 1; OXTR potentiate: -1; TAAR1 antag: 26; OXTR ag: 4; TAAR1 ag conf: 73*; Ga16 ag counter: 1; TAAR1 desens: 74*; Ga16 nonsel ant: 2

How did CC1(C)C[C@H]2C3=CCC4[C@@]5(C)CC[C@H](O[C@@H]6O[C@H](C(=O)O)[C@@H](O)[C@H](O)[C@H]6O)[C@@](C)(CO)C5CC[C@@]4(C)[C@]3(C)C[C@H](O)[C@@]2(CO)[C@@H](O)[C@@H]1O (some centres not stated) do in these assays?
TAAR1 ag: 3; V1aR counter: 1; OXTR potentiate: 3; TAAR1 antag: -2; OXTR ag: 1

Results for COc1cccc(-c2csc(N3CCN(C(=O)Nc4ccccc4OC)CC3)n2)c1 ?
TAAR1 ag: 2; V1aR counter: -1; OXTR potentiate: -6; TAAR1 antag: 11; OXTR ag: -2

What do the screens show for `O=C(C1=C(O)C(=O)N(CCc2ccccc2)C1c1cccnc1)c1ccco1` (configuration not stated)?
TAAR1 ag: 47*; V1aR counter: 2; OXTR potentiate: -10; TAAR1 antag: -1; OXTR ag: 0; TAAR1 ag conf: 59*; Ga16 ag counter: 5; TAAR1 desens: 4; Ga16 nonsel ant: -3

Results for CCOC(=O)CN(c1cc([N+](=O)[O-])ccc1OC)S(C)(=O)=O ?
TAAR1 ag: 1; V1aR counter: 1; OXTR potentiate: -6; TAAR1 antag: 7; OXTR ag: 0

What do the screens show for `Cc1cc(/C=N/NC(=O)CC2(C)OCCO2)c(C)n1-c1cc(Cl)cc(Cl)c1`?
TAAR1 ag: 72*; V1aR counter: 0; OXTR potentiate: -14; TAAR1 antag: 4; OXTR ag: 15; TAAR1 ag conf: 84*; Ga16 ag counter: 50*; TAAR1 desens: 5; Ga16 nonsel ant: 1

Assay outcomes as filed in PubChem.
